Measurements taken from ChEMBL document CHEMBL4346667 (Eur J Med Chem, 2019).
The source made the active and inactive calls. The calls are words filed in the database; no cut-off is given here.

What was measured:
MCF7 [1] = experiment: Cell cycle arrest in human MCF7 cells assessed as accumulation of cells at G2/M phase at 10 uM up to 48 hrs by propidium iodide double staining based flow cytometric analysis; format: functional
MCF7 [2] = experiment: Induction of apoptosis in human MCF7 cells at 1 uM after 48 hrs by Annexin V-FITC/propidium iodide staining-based flow cytometric analysis; format: functional, cell-based
Outline: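 Log-phase cells were seeded and treated after adhering, for 48 h in cycles of 6 h on and 6 h off. Cells were stained with annexin V (1 µg/mL) and PI (0.5 µg/mL) in Ca2+-enriched binding buffer for 15 min in the dark at room temperature. 10,000 events were read by flow cytometry (FL1 vs FL2). Apoptosis was the sum of early and late stages. At least three repeats.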

MCF7 [3] = experiment: Antitumor activity against human MCF7 cells xenografted in BALB/c nude mouse assessed as tumor weight at 40 mg/kg administered for a week; format: functional
Outline: (§1)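 Male BALB/c nude mice, 4 weeks old, 15-20 g. Log-phase MCF-7 cells in DMEM, 0.1 mL of 1×10^6 cells/mL, injected subcutaneously into the hind leg. Calipers twice weekly; at about 90 mm3, groups of 5. Vehicle was isotonic saline plus 0.005% DMSO. Injected at 40 mg/kg for a week; tumour volume recorded daily.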

MCF7 [4] = experiment: Antitumor activity against human MCF7 cells xenografted in BALB/c nude mouse assessed as inhibition of tumor growth at 40 mg/kg administered for a week; format: functional; outline: as §1
MCF7 [5] = experiment: Induction of apoptosis in human MCF7 cells assessed as necrotic cells at 1 uM after 6 hrs by Annexin V-FITC/propidium iodide staining-based flow cytometric analysis (reference value: 0.5%); format: functional
MCF7 [6] = experiment: Induction of apoptosis in human MCF7 cells assessed as viable cells at 5 uM after 6 hrs by Annexin V-FITC/propidium iodide staining-based flow cytometric analysis (reference value: 92.8%); format: functional; conditions: MCF7, 6 h, read-out: Activity
MCF7 [7] = experiment: Induction of apoptosis in human MCF7 cells assessed as necrotic cells at 5 uM after 6 hrs by Annexin V-FITC/propidium iodide staining-based flow cytometric analysis (reference value: 0.5%); format: functional
MCF7 [8] = experiment: Induction of apoptosis in human MCF7 cells assessed as viable cells at 10 uM after 6 hrs by Annexin V-FITC/propidium iodide staining-based flow cytometric analysis (reference value: 92.8%); format: functional; conditions: MCF7, 6 h, read-out: Activity
MCF7 [9] = experiment: Induction of apoptosis in human MCF7 cells assessed as necrotic cells at 10 uM after 6 hrs by Annexin V-FITC/propidium iodide staining-based flow cytometric analysis (reference value: 0.5%); format: functional
MCF7 [10] = experiment: Induction of apoptosis in human MCF7 cells assessed as viable cells at 25 uM after 6 hrs by Annexin V-FITC/propidium iodide staining-based flow cytometric analysis (reference value: 92.8%); format: functional; conditions: MCF7, 6 h, read-out: Activity
MCF7 [11] = experiment: Induction of apoptosis in human MCF7 cells assessed as late apoptotic cells at 25 uM after 6 hrs by Annexin V-FITC/propidium iodide staining-based flow cytometric analysis (reference value: 4.7%); format: functional
Outline: (§2)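 Log-phase cells seeded in 6-well plates and treated after adhesion; incubated in cycles of 6 h on/6 h off up to 48 h. Collected after PBS washes and trypsin, resuspended in Ca2+-enriched binding buffer. Stained with annexin V (1 µg/mL) plus PI (0.5 µg/mL) 15 min in the dark at room temperature. 10,000 events, FL1 vs FL2. At least three repeats.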

MCF7 [12] = experiment: Induction of apoptosis in human MCF7 cells assessed as viable cells at 50 uM after 6 hrs by Annexin V-FITC/propidium iodide staining-based flow cytometric analysis (reference value: 92.8%); format: functional; conditions: MCF7, 6 h, read-out: Activity
MCF7 [13] = experiment: Induction of apoptosis in human MCF7 cells assessed as early apoptotic cells at 50 uM after 6 hrs by Annexin V-FITC/propidium iodide staining-based flow cytometric analysis (reference value: 2%); format: functional; outline: as §2
MCF7 [14] = experiment: Induction of apoptosis in human MCF7 cells assessed as necrotic cells at 50 uM after 6 hrs by Annexin V-FITC/propidium iodide staining-based flow cytometric analysis (reference value: 0.5%); format: functional
MCF7 [15] = experiment: Induction of apoptosis in human MCF7 cells assessed as necrotic cells at 5 uM after 24 hrs by Annexin V-FITC/propidium iodide staining-based flow cytometric analysis (reference value: 0.2%); format: functional
MCF7 [16] = experiment: Induction of apoptosis in human MCF7 cells assessed as viable cells at 10 uM after 24 hrs by Annexin V-FITC/propidium iodide staining-based flow cytometric analysis (reference value: 92.1%); format: functional; conditions: MCF7, 24 h, read-out: Activity
MCF7 [17] = experiment: Induction of apoptosis in human MCF7 cells assessed as necrotic cells at 25 uM after 24 hrs by Annexin V-FITC/propidium iodide staining-based flow cytometric analysis (reference value: 0.2%); format: functional
MCF7 [18] = experiment: Induction of apoptosis in human MCF7 cells assessed as viable cells at 50 uM after 24 hrs by Annexin V-FITC/propidium iodide staining-based flow cytometric analysis (reference value: 92.1%); format: functional; conditions: MCF7, 24 h, read-out: Activity
MCF7 [19] = experiment: Induction of apoptosis in human MCF7 cells assessed as necrotic cells at 50 uM after 24 hrs by Annexin V-FITC/propidium iodide staining-based flow cytometric analysis (reference value: 0.2%); format: functional
MCF7 [20] = experiment: Induction of apoptosis in human MCF7 cells assessed as viable cells at 1 uM after 48 hrs by Annexin V-FITC/propidium iodide staining-based flow cytometric analysis (reference value: 87.9%); format: functional; conditions: MCF7, 48 h, read-out: Activity
MCF7 [21] = experiment: Induction of apoptosis in human MCF7 cells assessed as early apoptotic cells at 1 uM after 48 hrs by Annexin V-FITC/propidium iodide staining-based flow cytometric analysis (reference value: 9.1%); format: functional; outline: as §2
MCF7 [22] = experiment: Induction of apoptosis in human MCF7 cells assessed as necrotic cells at 1 uM after 24 hrs by Annexin V-FITC/propidium iodide staining-based flow cytometric analysis (reference value: 0.1%); format: functional
MCF7 [23] = experiment: Induction of apoptosis in human MCF7 cells assessed as viable cells at 5 uM after 48 hrs by Annexin V-FITC/propidium iodide staining-based flow cytometric analysis (reference value: 87.9%); format: functional; conditions: MCF7, 48 h, read-out: Activity
MCF7 [24] = experiment: Induction of apoptosis in human MCF7 cells assessed as late apoptotic cells at 5 uM after 48 hrs by Annexin V-FITC/propidium iodide staining-based flow cytometric analysis (reference value: 2.8%); format: functional; outline: as §2
MCF7 [25] = experiment: Induction of apoptosis in human MCF7 cells assessed as late apoptotic cells at 10 uM after 48 hrs by Annexin V-FITC/propidium iodide staining-based flow cytometric analysis (reference value: 2.8%); format: functional; outline: as §2
MCF7 [26] = experiment: Induction of apoptosis in human MCF7 cells assessed as viable cells at 25 uM after 48 hrs by Annexin V-FITC/propidium iodide staining-based flow cytometric analysis (reference value: 87.9%); format: functional; conditions: MCF7, 48 h, read-out: Activity
MCF7 [27] = experiment: Induction of apoptosis in human MCF7 cells assessed as viable cells at 50 uM after 48 hrs by Annexin V-FITC/propidium iodide staining-based flow cytometric analysis (reference value: 87.9%); format: functional; conditions: MCF7, 48 h, read-out: Activity
MCF7 [28] = experiment: Induction of apoptosis in human MCF7 cells assessed as early apoptotic cells at 50 uM after 48 hrs by Annexin V-FITC/propidium iodide staining-based flow cytometric analysis (reference value: 9.1%); format: functional; outline: as §2
MCF7 [29] = experiment: Induction of apoptosis in human MCF7 cells assessed as necrotic cells at 50 uM after 24 hrs by Annexin V-FITC/propidium iodide staining-based flow cytometric analysis (reference value: 0.1%); format: functional

SMILES: COc1cc([C@@H]2c3cc4c(cc3[C@@H](O[C@@H]3O[C@@H]5CO[C@@H](C)O[C@H]5[C@H](O)[C@H]3O)[C@H]3COC(=O)[C@H]23)OCO4)cc(OC)c1O [ETOPOSIDE]
- Activity (MCF7 [1]): Active
- Activity (MCF7 [2]): inactive
- Activity (MCF7 [3]): 0.834 g
- inhibition in vivo at 40 mg/kg (MCF7 [4]): 43.2%
- Activity (MCF7 [5]): 0.5%
- viability at 5 µM (MCF7 [6]): 89.7%
- Activity (MCF7 [7]): 0.6%
- viability at 10 µM (MCF7 [8]): 87.7%
- Activity (MCF7 [9]): 1%
- viability at 25 µM (MCF7 [10]): 90.6%
- Activity (MCF7 [11]): 6.7%
- viability at 50 µM (MCF7 [12]): 91.6%
- Activity (MCF7 [13]): 2.9%
- Activity (MCF7 [14]): 0.8%
- Activity (MCF7 [15]): 0.6%
- viability at 10 µM (MCF7 [16]): 73.9%
- Activity (MCF7 [17]): 0.8%
- viability at 50 µM (MCF7 [18]): 73.9%
- Activity (MCF7 [19]): 1%
- viability at 1 µM (MCF7 [20]): 79.1%
- Activity (MCF7 [21]): 14.8%
- Activity (MCF7 [22]): 0.2%
- viability at 5 µM (MCF7 [23]): 21.7%
- Activity (MCF7 [24]): 15.1%
- Activity (MCF7 [25]): 17.5%
- viability at 25 µM (MCF7 [26]): 25.7%
- viability at 50 µM (MCF7 [27]): 29.8%
- Activity (MCF7 [28]): 57%
- Activity (MCF7 [29]): 0.9%
